High-throughput results (PubChem)
In the library only some 2.2% were active in any assay of this set; here they are far more common.
NR2E3 ag-1 = activates human photoreceptor nuclear receptor NR2E3. Q9Y5X4. GST-NR2E3/biotin-RetCOR TR-FRET, 1536-well. inhibition of corepressor binding, % at 4.78 µM. 320,000 tested, 0.12% active. AID 2300;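 active = percent inhibition above the cutoff of mean plus 3 SD of all tested compounds, set per screening campaign, cut at about 20% in these data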;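 also: 0% = DMSO wells and 100% = biotin wells as full block of FRET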
Target sequence (Q9Y5X4 whole entry, looked up): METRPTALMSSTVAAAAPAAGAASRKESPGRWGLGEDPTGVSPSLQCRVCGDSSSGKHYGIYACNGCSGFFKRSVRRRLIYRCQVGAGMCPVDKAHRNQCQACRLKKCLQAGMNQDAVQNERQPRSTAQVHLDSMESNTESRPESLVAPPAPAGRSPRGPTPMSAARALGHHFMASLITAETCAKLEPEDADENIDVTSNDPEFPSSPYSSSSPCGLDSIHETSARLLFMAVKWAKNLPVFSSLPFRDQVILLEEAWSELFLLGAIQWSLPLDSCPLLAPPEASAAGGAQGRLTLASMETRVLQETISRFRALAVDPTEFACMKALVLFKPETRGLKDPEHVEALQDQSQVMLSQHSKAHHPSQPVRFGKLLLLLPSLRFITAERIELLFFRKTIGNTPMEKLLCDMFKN
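Material: NR2E3–RetCOR corepressor complex | Quantity: 1.35 nM GST-tagged NR2E3 final | Schedule: 5 h at 4 °C | Replication: Singlicate compound wells | Reagent: RetCOR corepressor, biotinylated, 7 nM | Controls: Biotin wells as high control, 0.6% DMSO wells as low control | Signal: TR-FRET, Eu(K)-anti-GST donor, streptavidin-D2 acceptor, ex 340, em 617/671 nm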
HIV Env fusion = HIV envelope-mediated fusion inhibition; HeLa-JRFL Env/CEM21 cell fusion, luciferase; inhibition, % at 12.3 µM; 360,000 tested, 1.1% active;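 active = mean replicate inhibition score of at least 50 and every replicate individually at or above 50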;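 also: 0% = plate neutral controls and 100% = maraviroc near 300 nM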
V-ATPase pH = yeast V-ATPase proton transport regulation by pHLuorin. response, % at 10 µM. S. cerevisiae, pHLuorin cytosolic pH fluorescence. 350,000 tested, 0.37% active; in the data active = response mostly above about 7.3%, no sharp cut-off; inactive = mostly below about 5.4%; also: actives read high
NR2E3 ag-2 = activates human NR2E3 receptor; CHO-S Gal4-NCOR/VP16-NR2E3 two-hybrid, luciferase; inhibition of corepressor binding, % at 3.98 µM; 360,000 tested, 0.35% active; AID 602229;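 active = inhibition above the mean of all tested compounds plus 3 SD, cut at about 70% in these data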;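 also: 0% = DMSO with NR2E3 transfected cells and 100% = cells lacking NR2E3 construct; higher means lower luciferase signal from less NR2E3 corepressor binding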
FXN GAA850 act = frataxin GAA850 promoter activation. HEK293 lucGAA850 FXN promoter luciferase reporter, 24 h; percent of 10 µM SAHA response. activation, % at 6 µM. 360,000 tested, 0.56% active;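 active = activation above the average of all compounds screened plus 3 SD, cutoff fixed separately per campaign, cut at about 7.5% in these data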;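 also: 0% = DMSO wells and 100% = 10 µM SAHA wells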
GalR3 antagonist = blocks the human galanin receptor 3; inhibition, % at 3 µM; AID 651719; 360,000 tested, 0.44% active; HEK293 GalR3-CNG cAMP membrane potential fluorescence; galR3 body fused to GalR1 C-terminus; O60755;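 active = inhibition above the screen-wide average plus 3 SD, cut at about 13% in these data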;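 also: forskolin and galanin both at EC90 stimulate the cells; cAMP rise reported by CNG channel membrane potential dye signal; 0% = forskolin plus galanin with DMSO and 100% = forskolin alone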
Target sequence (O60755 1-299 limits assumed): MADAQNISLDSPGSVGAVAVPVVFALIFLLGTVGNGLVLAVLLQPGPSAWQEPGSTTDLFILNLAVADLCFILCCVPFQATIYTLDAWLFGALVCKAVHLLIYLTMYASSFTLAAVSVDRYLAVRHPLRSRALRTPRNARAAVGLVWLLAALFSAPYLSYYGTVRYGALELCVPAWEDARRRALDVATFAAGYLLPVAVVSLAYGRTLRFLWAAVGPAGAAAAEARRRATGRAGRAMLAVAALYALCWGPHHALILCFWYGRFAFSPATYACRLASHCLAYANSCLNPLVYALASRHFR
GAA30 counter = counter-screen for GAA850 frataxin promoter activators: GAA30 promoter activation; shares compounds with FXN GAA850 act; HEK293 lucGAA30 FXN promoter luciferase, 24 h; DMSO = 0%, 5 µM ipriflavone = 100%; activation, % at 6 µM; 1,900 tested, 66% active; AID 588350;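 active = mean activation above the mean of solvent-only control wells plus 3 SD, cut at about 22% in these data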;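 also: counterscreen of GAA850 promoter hits where activity marks nonselective or luminescence artifacts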
FXN GAA850 conf = confirmation of GAA850 frataxin (FXN) promoter activators; shares compounds with FXN GAA850 act; AID 588351; HEK293 lucGAA850 FXN promoter luciferase reporter, 24 h; 100% = activation by SAHA; activation, % at 6 µM; 1,900 tested, 86% active;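 active = mean activation above a set limit taken from the primary screen, cut at about 8% in these data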;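 also: 0% = DMSO wells and 100% = 10 µM SAHA wells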
* hit, by the source's call; i = inactive; ? = inconclusive; nt = no result given; [ ] = another dose, or the depositor's remark.

SMILES	NR2E3 ag-1	HIV Env fusion	V-ATPase pH	NR2E3 ag-2	FXN GAA850 act	GalR3 antagonist	GAA30 counter	FXN GAA850 conf
O=C(NCC[C@@H]1CC[C@H](NS(=O)(=O)Cc2ccccc2)[C@@H](CO)O1)C1CCCCC1	nt	-3[16.7 µM]	nt	nt	nt	nt	nt	nt
CN1C(=O)c2cc(NC(=O)c3cccs3)ccc2OC[C@H]2O[C@@H](CC(=O)N3CCOCC3)CC[C@H]21	nt	-1[16.7 µM]	nt	nt	nt	nt	nt	nt
COc1ccnc(Oc2ccc3ccccc3c2)c1C#N	0	nt	-3	-69	8.2*	-9	82*	25*
CCCNC(=O)N(C)C[C@H]1Oc2ncc(-c3cccc(C#N)c3)cc2C(=O)N([C@H](C)CO)C[C@H]1C	nt	9[16.7 µM]	nt	nt	nt	nt	nt	nt
Cc1cc(-c2n[nH]c(=S)n2/N=C/C(Cl)=C/c2ccccc2)n[nH]1	-3	-35	0	-1	7	-3	nt	nt
COc1ccc(NC(=O)N(C)C[C@H]2OCCCC[C@H](C)Oc3ccc(NC(=O)Nc4ccc(F)cc4)cc3C(=O)N([C@H](C)CO)C[C@@H]2C)cc1	nt	-7[16.7 µM]	nt	nt	nt	nt	nt	nt
CC1CCCN(c2nc3ccsc3c(=O)s2)C1 (stereo not given)	-1	-80	4	-93	11*	-6	82*	35*
COc1ccc(/C=N/N2C(=O)CSC2=S)cc1	3	nt	1	4	1	-9	nt	nt
Cc1c(Cc2ccccc2)sc(NC(=O)c2ccco2)c1C(N)=O	0	nt	0	-29	8.8*	-3	38*	11*
CCN(C[C@H]1N[C@@](CC)(C(=O)OC)[C@H]2C(=O)N(Cc3ccccc3)C(=O)[C@@H]12)S(=O)(=O)c1ccc(C)cc1	nt	81*	3	-17	10*	-3	11	8.1*
Cc1ccc(CN2CC(=O)N3[C@H]4c5ccccc5OC[C@@H]4[C@H](c4ccccc4)[C@]3(C)C2=O)cc1	4	?	3	14	2	-7	nt	nt
CCCCC[C@H](O)/C=C/[C@H]1[C@H](O)CC(=O)[C@@H]1CCCCCCC(=O)O	-2	nt	nt	nt	nt	nt	nt	nt
CCOc1cc(-c2nc3ccccc3s2)ccc1O	0	-30	4	-50	9.4*	-6	99*	29*
Oc1cccc2ccc(/C=C/c3cccs3)nc12	1	-181	2	-148	11*	-7	35*	24*
C[C@H](NC(=O)C[C@@H]1C[C@@H]2c3cc(NS(C)(=O)=O)ccc3O[C@@H]2[C@@H](CO)O1)c1ccccc1	nt	29[16.7 µM]	nt	nt	nt	nt	nt	nt
S=c1[nH]nc(-c2cc(-c3ccccc3)n[nH]2)n1/N=C/C(Br)=C/c1ccccc1	0	-44	-23	0	12*	-5	-42	26*
O=C(NC12CC3CC(CC(C3)C1)C2)N(Cc1ccccc1)Cc1ccncc1	1	62*	0	-32	10*	-7	13	13*
O=C(N/N=C/c1ccccn1)c1cc([N+](=O)[O-])cc([N+](=O)[O-])c1	6	10	0	-7	14*	-6	-82	-17
C/C(=N/NC(=O)c1cnccn1)c1ccncc1	2	-9	3	-23	1	-4	nt	nt
Cn1c(O)c(N=NC(=O)c2ccco2)c2ccccc21	-8	-62	2	-147	8.4*	-1	144*	38*
COc1ccccc1-c1ccc2c(c1)C(C)(Cc1ccc(F)c(Cl)c1)C(=O)N2 (stereo not given)	nt	96*	nt	-5	13*	0	9	8.5*
O=C(NCc1ccco1)c1ccc(Cn2c(=O)c3ccccc3n(Cc3cccc(F)c3)c2=O)cc1	8	85*	-1	-1	8.0*	2	5	7
O=C(NCCC1=CCCCC1)c1coc(=O)c(Br)c1	1	-408	2	43	17*	-6	-3	26*
Cc1noc(C)c1NC(=O)N(C)C[C@@H]1OCCCC[C@@H](C)Oc2ccc(NC(=O)Cc3ccccc3)cc2C(=O)N([C@H](C)CO)C[C@H]1C	nt	-12[16.7 µM]	nt	nt	nt	nt	nt	nt
CCS(=O)(=O)N1Cc2ccccc2CC1C(=O)NC(C)C12CC3CC(CC(C3)C1)C2 (stereo not given)	-3	102*	-8	-25	12*	2	27*	14*
SMILES	NR2E3 ag-1	HIV Env fusion	V-ATPase pH	NR2E3 ag-2	FXN GAA850 act	GalR3 antagonist	GAA30 counter	FXN GAA850 conf
CCC(C)(C)NC(=O)C(NS(=O)(=O)c1cccs1)c1ccccc1 (stereo not given)	-1	71*	1	3	10*	-9	15	10*
COC(=O)c1ccc(CSc2ncnc3c2sc2nc(N4CCOCC4)c4c(c23)CCCC4)o1	-1	-8	-2	1	13*	-2	12	15*
COc1cc(SC)ccc1C(=O)Nc1ncc(Cl)cc1Cl	3	-22	6	-118	9.8*	-1	119*	41*
CCOC(=O)CN1C(=O)S/C(=C/C=C/c2ccc(N(C)C)cc2)C1=O	0	-90	0	-64	8.0*	-8	78*	34*
COc1ccccc1-c1ccc2c(c1)O[C@H](CN(C)Cc1ccc3c(c1)OCO3)[C@H](C)CN([C@H](C)CO)S2(=O)=O	nt	38[16.7 µM]	nt	nt	nt	nt	nt	nt
CC(=O)N(C)C[C@H]1Oc2cc(-c3cncnc3)ccc2S(=O)(=O)N([C@H](C)CO)C[C@@H]1C	nt	-34[16.7 µM]	nt	nt	nt	nt	nt	nt
C[C@H](CO)N1C[C@H](C)[C@H](CN(C)C(=O)Cc2ccccn2)Oc2cc(-c3cccc(C(=O)N(C)C)c3)ccc2S1(=O)=O	nt	-17[16.7 µM]	nt	nt	nt	nt	nt	nt
Cc1cc(O)c(Sc2ncn[nH]2)cc1NS(=O)(=O)c1ccc(Cl)cc1	2	nt	-1	14	-2	2	nt	nt
OC[C@@H](O)[C@@H](O)CO	1	nt	1	-5	1	-3	nt	nt
Brc1ccc(/C=N/Nc2ccccn2)cc1	4	-16	-1	-89	9.5*	-5	105*	39*
O=S(=O)(c1cccc(Br)c1)N1CCN(c2ncnc3scc(-c4ccccc4)c23)CC1	nt	12	-3	-37	-1	1	nt	nt
C[C@H](CO)N1C[C@H](C)[C@@H](CN(C)S(=O)(=O)c2ccc(F)cc2)OCCCC[C@H](C)Oc2ccc(NC(=O)CCC(F)(F)F)cc2C1=O	nt	-31[16.7 µM]	nt	nt	nt	nt	nt	nt
Cc1ccc(S(=O)(=O)N(C)C[C@@H]2OCCCC[C@@H](C)Oc3ccc(NC(=O)Nc4cccc5ccccc45)cc3C(=O)N([C@@H](C)CO)C[C@H]2C)cc1	nt	-52[16.7 µM]	nt	nt	nt	nt	nt	nt
Cc1ccccc1N=Cc1cccc(O)c1O	-2	nt	0	-13	4	nt	nt	nt
CC(=O)Nc1sc2c(c1-c1nc3ccccc3s1)CCN(C(C)C)C2	-4	nt	0	3	34*	nt	-33	91*
O=C(O)/C=C/C(=O)NCc1cn(-c2ccccc2)nc1-c1cccc(Br)c1	2	-11	-1	12	8.2*	-4	30*	13*
